In ChEMBL document CHEMBL1123346, “Pyrimidinones. 3. N-substituted 6-phenylpyrimidinones and pyrimidinediones with diuretic/hypotensive and antiinflammatory activity” (J Med Chem, 1986):
Activity calls are given as the source filed them.

Legend:
Rattus norvegicus [1] = assay: Inhibition of RPAR administered perorally at 25 mg/kg dose; type: functional; details: route oral
How it was run: (§1)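 Male Wistar rats (180-200 g), 5-10/group, dosed orally (water with Tween-80 suspension) 1 h before iv sensitization with 1 mg bovine serum albumin; 24-h fasted. 60 min later subplantar challenge with 200 µg anti-BSA in left hindpaw. Paw swelling by mercury displacement plethysmography at 2 h post-challenge.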

Rattus norvegicus [2] = assay: Inhibition of RPAR administered perorally at 100 mg/kg dose; type: functional; details: route oral; how it was run: as §1
Rattus norvegicus [3] = assay: Inhibition of RPAR administered perorally at 50 mg/kg dose; type: functional; details: route oral; how it was run: as §1
Rattus norvegicus [4] = species: Rattus norvegicus; assay: Compound was tested for diuretic activity in rats; I=Inactive; type: functional, organism-based; details: Urine
How it was run: (§2)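 Male rats (~160 g) fasted 24 h, water withheld 1.5 h, both withheld during test. Gavage 25 mL/kg 0.9% saline with 0.5% carboxymethylcellulose containing compound at 40 mg/kg; urine collected 5 h in metabolism cages. Two-stage test, T/C urine volume per stage; active if product of stage T/Cs ≥3.34.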

Rattus norvegicus [5] = assay: Compound was tested for inhibition of RPAR administered perorally at 25 mg/kg dose; I=Inactive; type: functional, organism-based; parameters: dose 25 mg/kg; how it was run: as §1
Rattus norvegicus [6] = species: Rattus norvegicus; assay: Diuretic activity in rats; type: functional, Urine; how it was run: as §2
[7] = Sodium salt excretion in conscious rat at the dose of 30 mg/kg expressed as urinary excretion in treated rats/urinary excretion in control rats; type: ADME, organism-based, Urine; parameters: dose 30 mg/kg; details: in vivo
How it was run: (§3)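 Male rats (~160 g) fasted 24 h, water withheld 1.5 h; oral gavage of compound (0.3-100 mg/kg) in 25 mL/kg saline with 0.5% carboxymethylcellulose; 5 h urine collection in metabolism cages. Urine volume, Na+ and K+ (flame photometry) expressed as treated/control excretion ratio.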

[8] = Sodium salt excretion in conscious rat at the dose of 3.0 mg/kg expressed as urinary excretion in treated rats/urinary excretion in control rats; type: ADME, organism-based, Urine; parameters: dose 3 mg/kg; details: in vivo; how it was run: as §3
[9] = Sodium salt excretion in conscious rat at the dose of 10 mg/kg expressed as urinary excretion in treated rats/urinary excretion in control rats; type: ADME, organism-based, Urine; parameters: dose 10 mg/kg; details: in vivo; how it was run: as §3
Rattus norvegicus [10] = assay: Compound was tested for urinary volume excretion in conscious rat at the dose of 1.0 mg/kg expressed as urinary excretion in treated rats/urinary excretion in control rats; type: ADME, organism-based, Urine; parameters: dose 1 mg/kg; details: in vivo; how it was run: as §3
Rattus norvegicus [11] = assay: Compound was tested for urinary volume excretion in conscious rat at the dose of 100 mg/kg expressed as urinary excretion in treated rats/urinary excretion in control rats; type: ADME, organism-based, Urine; parameters: dose 100 mg/kg; details: in vivo; how it was run: as §3
Rattus norvegicus [12] = assay: Compound was tested for urinary volume excretion in conscious rat at the dose of 3.0 mg/kg expressed as urinary excretion in treated rats/urinary excretion in control rats; type: ADME, organism-based, Urine; parameters: dose 3 mg/kg; details: in vivo; how it was run: as §3
[13] = Sodium salt excretion in conscious rat at the dose of 100 mg/kg expressed as urinary excretion in treated rats/urinary excretion in control rats; type: ADME, organism-based, Urine; parameters: dose 100 mg/kg; details: in vivo; how it was run: as §3
[14] = Potassium salt excretion in conscious rat at the dose of 10 mg/kg expressed as urinary excretion in treated rats/urinary excretion in control rats; type: ADME, organism-based, Urine; parameters: dose 10 mg/kg; details: in vivo; how it was run: as §3
Rattus norvegicus [15] = assay: Compound was tested for urinary volume excretion in conscious rat at the dose of 30 mg/kg expressed as urinary excretion in treated rats/urinary excretion in control rats; type: ADME, organism-based, Urine; parameters: dose 30 mg/kg; details: in vivo; how it was run: as §3
Rattus norvegicus [16] = assay: Compound was tested for urinary volume excretion in conscious rat at the dose of 10 mg/kg expressed as urinary excretion in treated rats/urinary excretion in control rats; type: ADME, organism-based, Urine; parameters: dose 10 mg/kg; details: in vivo; how it was run: as §3
[17] = Potassium salt excretion in conscious rat at the dose of 100 mg/kg expressed as urinary excretion in treated rats/urinary excretion in control rats; type: ADME, organism-based, Urine; parameters: dose 100 mg/kg; details: in vivo; how it was run: as §3
[18] = Sodium salt excretion in conscious rat at the dose of 0.3 mg/kg expressed as urinary excretion in treated rats/urinary excretion in control rats; type: ADME, organism-based, Urine; parameters: dose 0.3 mg/kg; details: in vivo; how it was run: as §3
[19] = Potassium salt excretion in conscious rat at the dose of 0.3 mg/kg expressed as urinary excretion in treated rats/urinary excretion in control rats; type: ADME, organism-based, Urine; parameters: dose 0.3 mg/kg; details: in vivo; how it was run: as §3
Rattus norvegicus [20] = assay: Compound was tested for urinary volume excretion in conscious rat at the dose of 0.3 mg/kg expressed as urinary excretion in treated rats/urinary excretion in control rats; type: ADME, organism-based, Urine; parameters: dose 0.3 mg/kg; details: in vivo; how it was run: as §3
[21] = Potassium salt excretion in conscious rat at the dose of 1.0 mg/kg expressed as urinary excretion in treated rats/urinary excretion in control rats; type: ADME, organism-based, Urine; parameters: dose 1 mg/kg; details: in vivo; how it was run: as §3
[22] = Potassium salt excretion in conscious rat at the dose of 30 mg/kg expressed as urinary excretion in treated rats/urinary excretion in control rats; type: ADME, organism-based, Urine; parameters: dose 30 mg/kg; details: in vivo; how it was run: as §3
Rattus norvegicus [23] = assay: Blood pressure change in rats after oral administration of 50 mg/kg dose after 24 hours; type: functional
How it was run: (§4)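 Restrained female Sprague–Dawley rats with indwelling aortic cannulas exteriorized at the nape; direct arterial pressure via transducer, mean pressure by electrical integration of phasic pressure. Readings before and 4 and 24 h after oral dosing (carboxymethylcellulose suspension, 10 mL/kg). Value is change in mean arterial pressure, averaged over two animals.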

Rattus norvegicus [24] = assay: Blood pressure change in rats after oral administration of 50 mg/kg dose after 4 hours; type: functional; how it was run: as §4
[25] = Potassium salt excretion in conscious rat at the dose of 3.0 mg/kg expressed as urinary excretion in treated rats/urinary excretion in control rats; type: ADME, organism-based, Urine; parameters: dose 3 mg/kg; details: in vivo; how it was run: as §3
[26] = Sodium salt excretion in conscious rat at the dose of 1.0 mg/kg expressed as urinary excretion in treated rats/urinary excretion in control rats; type: ADME, organism-based, Urine; parameters: dose 1 mg/kg; details: in vivo; how it was run: as §3

Row | Na+ excretion [7] | Na+ excretion [8] | Na+ excretion [9] | Urinary volume (Rattus norvegicus [10]) | Urinary volume (Rattus norvegicus [11]) | Urinary volume (Rattus norvegicus [12]) | Na+ excretion [13] | K+ excretion [14] | Urinary volume (Rattus norvegicus [15]) | Urinary volume (Rattus norvegicus [16]) | K+ excretion [17] | Na+ excretion [18] | K+ excretion [19] | Urinary volume (Rattus norvegicus [20]) | Structure (SMILES) | inhibition in vivo at 25 mg/kg (Rattus norvegicus [1]) [%] | inhibition in vivo at 100 mg/kg (Rattus norvegicus [2]) [%] | inhibition in vivo at 50 mg/kg (Rattus norvegicus [3]) [%] | Diuretic activity (Rattus norvegicus [6]) | MABP change (Rattus norvegicus [23]) [mmHg] | MABP change (Rattus norvegicus [24]) [mmHg] | other results
1 |  |  |  |  |  |  |  |  |  |  |  |  |  |  | CNc1nc(O)c(Br)c(-c2ccccc2)n1 | 42 | 82 | 78 |  |  |  | 
2 |  |  |  |  |  |  |  |  |  |  |  |  |  |  | Nc1nc(O)cc(-c2ccccc2)n1 |  |  |  |  |  |  | Diuretic activity (Rattus norvegicus [4]): inactive; inhibition (Rattus norvegicus [5]): inactive
3 | 2.9 | 1.5 | 2.3 | 1.2 | 2.7 | 1.3 | 2.8 | 1.3 | 2.6 | 2.5 | 1.3 | 1.1 | 1.1 | 1.1 | Nc1nc(=O)c(Br)c(-c2ccccc2)[nH]1 [BROPIRIMINE] | 13 | 44 | 31 | 7.41 | -22 | 0 | K+ excretion [21]: 1; K+ excretion [22]: 1.5; K+ excretion [25]: 1.1; Na+ excretion [26]: 1.3
4 | 1.6 | 0.9 | 1.1 | 0.9 | 1.6 | 0.8 | 1.6 | 1.3 | 1.6 | 1.1 | 1.9 | 1.1 | 0.9 | 0.9 | Cn1c(-c2ccccc2)c(Cl)c(=O)[nH]c1=O |  |  |  | 3.49 | 2 | 2 | K+ excretion [21]: 1.2; K+ excretion [22]: 1.7; K+ excretion [25]: 1.1; Na+ excretion [26]: 1.1
5 |  |  |  |  |  |  |  |  |  |  |  |  |  |  | Cn1c(=O)[nH]c(-c2ccccc2)c(I)c1=O |  |  |  |  | 4 | 1 | 
6 |  |  |  |  |  |  |  |  |  |  |  |  |  |  | CC(=O)Nc1nc(O)c(I)c(-c2ccccc2)n1 |  |  |  |  | 9 | 3 | 
7 |  |  |  |  |  |  |  |  |  |  |  |  |  |  | Cn1c(-c2ccccc2)c(Br)c(=O)[nH]c1=O | 22 | 57 | 43 |  | 1 | 1 | 
8 | 2.4 | 1.6 | 1.9 | 1.4 | 2 | 1.6 | 2.7 | 1.4 | 2.7 | 2.2 | 1.6 | 1.1 | 1.1 | 1.3 | Cn1c(N)nc(-c2ccccc2)c(I)c1=O | 18 | 79 | 30 | 4.46 | -13 | -6 | K+ excretion [21]: 1.1; K+ excretion [22]: 2.1; K+ excretion [25]: 1.2; Na+ excretion [26]: 1.2
9 |  |  |  |  |  |  |  |  |  |  |  |  |  |  | N=C(N)NCCN1CCCCCCC1 [GUANETHIDINE] |  |  |  |  | 9 | -16 | 
10 |  |  |  |  |  |  |  |  |  |  |  |  |  |  | CN(C)c1nc(O)c(Br)c(-c2ccccc2)n1 |  |  |  |  | 2 | 1 | 
11 |  |  |  |  |  |  |  |  |  |  |  |  |  |  | Cn1c(-c2ccccc2)cc(=O)[nH]c1=O | 27 | 79 | 47 |  | 6 | 4 | 
12 |  |  |  |  |  |  |  |  |  |  |  |  |  |  | N=C(N)Nc1nc(O)c(I)c(-c2ccccc2)n1 |  |  |  |  | 3 | -2 | 
13 | 3.1 | 1.1 | 1.5 | 1.2 | 7.2 | 1.3 | 4.5 | 1.6 | 4.7 | 2.2 | 3.2 | 1.1 | 1 | 1.1 | NS(=O)(=O)c1cc(C(=O)O)c(NCc2ccco2)cc1Cl [FUROSEMIDE] |  |  |  | 31.25 | -3 | 1 | K+ excretion [21]: 1; K+ excretion [22]: 2.2; K+ excretion [25]: 1.3; Na+ excretion [26]: 1.1
